# According to ChEMBL document CHEMBL5634095, “Design, synthesis and evaluation of novel pyrimidinylaminothiophene derivatives as FGFR1 inhibitors against human glioblastoma multiforme” (Eur J Med Chem, 2023):
# Active and inactive are the calls of the source. No cut-off for these calls is given here.
# What was measured:
# [1] = tested on: U-87 MG; assay: Antiproliferative activity against human U-87 MG cells incubated for 48 hrs by MTT assay
# [2] = tested on: U-87 MG; assay: Inhibition of colony formation in human U-87MG cells
# [3] = tested on: NIH3T3; assay: Cytotoxicity against mouse NIH/3T3 cells incubated for 48 hrs by MTT assay; type: toxicity, cell-based; conditions: nih3t3, 48 h
# [4] = Cmax in rat at 52.5 mg/kg, po measured upto 48 hrs by LC analysis; type: ADME, organism-based; conditions: in vivo
# Outline: (§1)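 Rats (n=5) dosed orally once with 52.5 mg/kg, dispersed in sodium carboxymethyl cellulose. Plasma separated at 1200×g, deproteinated with acetonitrile, then analysed by UHPLC on a C18 column with a methanol/formic acid eluent.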
# [5] = Tmax in rat at 52.5 mg/kg, po measured upto 48 hrs by LC analysis; type: ADME, organism-based; conditions: in vivo; outline: as §1
# [6] = Terminal half-life in rat at 52.5 mg/kg, po measured upto 48 hrs by LC analysis; type: ADME, organism-based; conditions: in vivo, read-out: beta t1/2 (converted); outline: as §1
# [7] = AUC in rat at 52.5 mg/kg, po measured upto 48 hrs by LC analysis; type: ADME, organism-based; conditions: in vivo; outline: as §1
# [8] = tested on: U-87 MG; assay: Antitumor activity against human U-87 MG cells implanted in nude mouse assessed as reduction in Ki67 expression at 50 mg/kg/day, po administered 5 times a week for 4 weeks by IHC analysis; type: functional, U-87MG ATCC; parameters: scale not given: the % may be the effect or the level left
# [9] = tested on: U-87 MG; assay: Antitumor activity against human U-87 MG cells implanted in nude mouse assessed as reduction in Ki67 expression at 75 mg/kg/day, po administered 5 times a week for 4 weeks by IHC analysis; type: functional, U-87MG ATCC; parameters: scale not given: the % may be the effect or the level left
# [10] = tested on: U-87 MG; assay: Antitumor activity against human U-87 MG cells implanted in nude mouse assessed as reduction in CD31 expression at 50 mg/kg/day, po administered 5 times a week for 4 weeks by IHC analysis; type: functional, U-87MG ATCC; parameters: scale not given: the % may be the effect or the level left
# [11] = tested on: U-87 MG; assay: Antitumor activity against human U-87 MG cells implanted in nude mouse assessed as reduction in CD31 expression at 75 mg/kg/day, po administered 5 times a week for 4 weeks by IHC analysis; type: functional, U-87MG ATCC; parameters: scale not given: the % may be the effect or the level left
# [12] = tested on: U-87 MG; assay: Induction of cell cycle arrest in human U-87 MG cells assessed as increase in G2/M phase cell population at 0.3 uM incubated for 48 hrs by PI staining based flow cytometry analysis (reference value: 14.5 %); type: functional, U-87MG ATCC
# [13] = tested on: U-87 MG; assay: Induction of cell cycle arrest in human U-87 MG cells assessed as increase in G2/M phase cell population at 1 uM incubated for 48 hrs by PI staining based flow cytometry analysis (reference value: 14.5 %); type: functional, U-87MG ATCC
# [14] = tested on: U-87 MG; assay: Induction of cell cycle arrest in human U-87 MG cells assessed as increase in G2/M phase cell population at 3 uM incubated for 48 hrs by PI staining based flow cytometry analysis (reference value: 14.5 %); type: functional, U-87MG ATCC
# [15] = tested on: U-87 MG; assay: Induction of cell cycle arrest in human U-87 MG cells assessed as decrease in G0 phase cell population at 0.3 uM incubated for 48 hrs by PI staining based flow cytometry analysis (reference value: 71.6 %); type: functional, U-87MG ATCC; parameters: scale not given: the % may be the effect or the level left
# [16] = tested on: U-87 MG; assay: Induction of cell cycle arrest in human U-87 MG cells assessed as decrease in G0 phase cell population at 1 uM incubated for 48 hrs by PI staining based flow cytometry analysis (reference value: 71.6 %); type: functional, U-87MG ATCC; parameters: scale not given: the % may be the effect or the level left
# [17] = tested on: U-87 MG; assay: Induction of cell cycle arrest in human U-87 MG cells assessed as decrease in G0 phase cell population at 3 uM incubated for 48 hrs by PI staining based flow cytometry analysis (reference value: 71.6 %); type: functional, U-87MG ATCC; parameters: scale not given: the % may be the effect or the level left
# [18] = tested on: U-87 MG; assay: Anti-invasive activity against human U-87 MG cells assessed as reduction in number of cells at upper well at 0.3 uM incubated for 24 hrs by crystal violet staining based inverted microscope analysis; type: functional, U-87MG ATCC
# Outline: (§2)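 Transwell top chambers coated with Matrigel (1:9 in serum-free DMEM). U-87 MG cells pretreated 20 min with 0.1% DMSO or compound, seeded at 1×10^4 cells/well, with complete medium below. After 24 h, non-invading cells removed and the rest fixed in paraformaldehyde, stained with 0.1% crystal violet, imaged at ×100 in six random fields and counted.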
# [19] = tested on: U-87 MG; assay: Anti-invasive activity against human U-87 MG cells assessed as reduction in number of cells at upper well at 3 uM incubated for 24 hrs by crystal violet staining based inverted microscope analysis; type: functional, U-87MG ATCC; outline: as §2
# [20] = tested on: HUVEC; assay: Anti-angiogenesis activity in HUVEC assessed as reduction in tube formation at 0.1 uM incubated for 24 hrs by matrigel based light microscopic analysis; type: functional, Homo sapiens; parameters: scale not given: the % may be the effect or the level left
# [21] = tested on: HUVEC; assay: Anti-angiogenesis activity in HUVEC assessed as reduction in tube formation at 0.5 uM incubated for 24 hrs by matrigel based light microscopic analysis; type: functional, Homo sapiens; parameters: scale not given: the % may be the effect or the level left
# [22] = tested on: HUVEC; assay: Anti-angiogenesis activity in HUVEC assessed as reduction in tube formation at 2 uM incubated for 24 hrs by matrigel based light microscopic analysis; type: functional, Homo sapiens; parameters: scale not given: the % may be the effect or the level left
# [23] = species: Mus musculus; conditions: dose 50-75 mg/kg/day, route po, time 4.0 weeks
smiles,measurement,setting,value
CNC(=O)c1ccsc1Nc1nc(Nc2ccc(N3CCC(N4CCCCC4)CC3)cc2)ncc1C(F)(F)F,IC50,[1],2.77 µM
COc1cc(CCc2cc(NC(=O)c3ccc(N4C[C@@H](C)N[C@@H](C)C4)cc3)n[nH]2)cc(OC)c1 [FEXAGRATINIB],IC50,[1],25.4 µM
CNC(=O)c1ccsc1Nc1nc(Nc2ccc(CS(=O)(=O)N3CCOCC3)cc2)ncc1C(F)(F)F,IC50,[1],18.9 µM
CNC(=O)c1ccsc1Nc1nc(Nc2ccc(CCN3CCS(=O)(=O)CC3)cc2)ncc1C(F)(F)F,IC50,[1],12.4 µM
CNC(=O)c1ccsc1Nc1nc(Nc2ccc(OCCN3CCOCC3)cc2)ncc1C(F)(F)F,IC50,[1],12 µM
CNC(=O)c1cc(C(C)(C)C)sc1Nc1nc(Nc2ccc(N3CCOCC3)cc2)ncc1C(F)(F)F,IC50,[1],> 50 µM
CNC(=O)c1ccsc1Nc1nc(Nc2cccc(N3CCOCC3)c2)ncc1C(F)(F)F,IC50,[1],19.2 µM
CNC(=O)c1ccsc1Nc1nc(Nc2ccc(N3CCC(N4CCOCC4)CC3)cc2)ncc1Br,IC50,[1],30.1 µM
CNC(=O)c1ccsc1Nc1nc(Nc2ccc(N3CCC(N4CCOCC4)CC3)cc2)ncc1Cl,IC50,[1],4.25 µM
CNC(=O)c1ccsc1Nc1nc(Nc2ccc(N3CCOCC3)cc2)ncc1C(F)(F)F,IC50,[1],> 50 µM
CNC(=O)c1ccsc1Nc1nc(Nc2ccc(N3CCC(N4CCOCC4)CC3)cc2)ncc1C,IC50,[1],11.6 µM
CNC(=O)c1cc(-c2ccccc2)sc1Nc1nc(Nc2ccc(N3CCOCC3)cc2)ncc1C(F)(F)F,IC50,[1],23.2 µM
CNC(=O)c1ccsc1Nc1nc(Nc2ccc(N3CCC(N4CCOCC4)CC3)cc2)ncc1C(F)(F)F,IC50,[1],2.38 µM
same,IC50,[2],0.12 µM
same,Activity,[3],Non-Toxic
same,Cmax,[4],3900 ng/mL
same,Tmax,[5],4.4 h
same,half-life,[6],14.3 h
same,AUC at 48 h,[7],71500 ng·h/mL
same,Activity,[8],38.4%
same,Activity,[9],62%
same,Activity,[10],78.9%
same,Activity,[11],37.5%
same,Activity,[12],56.8%
same,Activity,[13],79.4%
same,Activity,[14],86.8%
same,Activity,[15],34.4%
same,Activity,[16],16.6%
same,Activity,[17],9.36%
same,Activity,[18],71
same,Activity,[19],24
same,Activity,[20],10.4%
same,Activity,[21],59.7%
same,Activity,[22],81%
same,inhibition,[23],Active
CNC(=O)c1ccsc1Nc1nc(Nc2ccc(N3CCN(CCO)CC3)cc2)ncc1C(F)(F)F,IC50,[1],3.71 µM
